Tests used:
[1] = biological target: β-lactamase (Enterobacter cloacae, UniProt P05364); assay: β-Lactamase promiscuous inhibitor assay; assay type: biochemical; conditions: in the absence of Triton X-100
[2] = Activity in other PubChem / NIH Chemical Genomics Center screens
[3] = biological target: T1, K18PL tau (Homo sapiens, UniProt P10636, P618L); assay: Primary qHTS K18PL tau assembly, fluorescence polarization; assay type: biochemical; conditions: for 1° FP Screen Log IC50: printed as Log IC50; for 1° FP Screen % Inhib: maximum % inhibition of FP
Method in brief: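 K18PL (30 µM stock with 0.24 µM Alexa Red-labelled K18PL) received compound at six five-fold dilutions (56 µM–18 nM), then heparin, and incubated 6 h at 37°C. FP was read after ThT (ex 555, em 632 nm, P/S channels); mP = 1000*(S−G*P)/(S+G*P), G = 1. Inhibition was normalised to non-fibrillizing K18KD and DMSO wells, pattern-corrected, and curve-fitted and classified. Single determinations.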

[4] = biological target: T1, K18PL tau; assay: Primary qHTS K18PL tau fibrillization, ThT fluorescence readout; assay type: biochemical; conditions: for 1° ThT Screen Curve class / 1° ThT Screen Log IC50: ThT fluorescence; for 1° ThT Screen Log IC50: printed as Log IC50; for 1° ThT Screen % Inhib: maximum % inhibition of ThT fluorescence
Method in brief: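 Screen used K18PL tau (15 µM) with Alexa Red-labelled K18PL and 40 µM heparin stock, plus compound at six five-fold dilutions (56 µM–18 nM), run 6 h at 37°C. ThT was added (12.5 µM final, 100 mM glycine pH 8.5) for 1 h at room temperature; read ex 450/em 510 nm. Percent inhibition was computed versus median K18KD and DMSO controls, then pattern-corrected, with concentration-response curves fitted and classified. Single determinations per concentration.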

[5] = biological target: full-length tau40 (Homo sapiens, UniProt P10636); assay: Tau40 ThT fluorescence assay; assay type: biochemical; conditions: inhibition of ThT fluorescence, compound 50 µM
[6] = Alexa Red total fluorescence; conditions: percent inhibition of Alexa Red total fluorescence
Method in brief: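 Alexa Red total fluorescence was computed from the qHTS FP S and P channel readings as TF = S + 2*P. It was expressed as a percentage of the DMSO control value, with values >30% flagged as potential fluorescence interference.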

[7] = biological target: T1, K18PL tau; assay: Repeat K18PL tau ThT fluorescence assay; assay type: biochemical; conditions: repeat testing of screening hits, maximum percent inhibition
Method in brief: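 Retesting of K18PL heparin-induced fibrillization used duplicate samples at each concentration, with the highest tested concentration 80 µM. ThT was read at 12.5 µM final in 100 mM glycine, pH 8.5, with excitation 450 nm and emission 510 nm. IC50 and percent inhibition at the top concentration were derived.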

[8] = biological target: Tau40 (Homo sapiens, UniProt P10636); assay: SEC of Tau40 fibrillization reaction post-centrifugation supernatants; assay type: biochemical; conditions: 50 µM MLS000062428
Method in brief: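 Tau40 (50 µM) was incubated with heparin (20 µM) ± test compound in 100 mM sodium acetate, pH 7.0, for 5 days at 37°C. A no-heparin control was included. Reactions were spun at 40,000 g for 30 min, and supernatants were run on Superdex 200 at 0.4 ml/minute. Void volume was set by blue dextran, with BSA and cytochrome c as markers.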

[9] = biological target: T1, K18PL tau; assay: K18PL tau centrifugation; assay type: biochemical; conditions: compound 100 µM, Table 1 hits
Method in brief: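 Heparin-induced K18PL fibrillization was run with test compound at a single concentration of 100 µM or with DMSO vehicle, then centrifuged to sediment fibrils. Supernatant and pellet fractions were analysed by SDS-PAGE, and the percentage of tau remaining in the soluble fraction was determined.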

[10] = biological target: tau-mediated MT assembly (K18 tau, bovine brain tubulin) (Homo sapiens, UniProt P10636); assay: Tau-mediated MT assembly assay; assay type: biochemical; conditions: 50 µM compound, 40 µM K18, 30 µM tubulin
Sequence of tau-mediated MT assembly (K18 tau, bovine brain tubulin) (P10636 561-686): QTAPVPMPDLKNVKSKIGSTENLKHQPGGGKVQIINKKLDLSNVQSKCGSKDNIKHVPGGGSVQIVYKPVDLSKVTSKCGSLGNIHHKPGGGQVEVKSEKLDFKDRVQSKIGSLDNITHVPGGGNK

T1 sequence (P10636 561-686 P618L): as the sequence (P10636 561-686) above, with P58L counted along it
Sequence of β-lactamase (P05364 21-381): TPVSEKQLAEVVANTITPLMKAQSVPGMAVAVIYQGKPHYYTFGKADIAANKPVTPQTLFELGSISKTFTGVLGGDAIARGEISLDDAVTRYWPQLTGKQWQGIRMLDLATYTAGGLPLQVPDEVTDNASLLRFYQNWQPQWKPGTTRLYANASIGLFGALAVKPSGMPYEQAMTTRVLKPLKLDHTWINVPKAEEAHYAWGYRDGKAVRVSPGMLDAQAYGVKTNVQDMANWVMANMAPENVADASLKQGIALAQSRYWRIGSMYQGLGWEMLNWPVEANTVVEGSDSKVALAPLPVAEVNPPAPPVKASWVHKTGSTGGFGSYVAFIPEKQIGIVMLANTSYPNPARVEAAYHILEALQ
Sequence of full-length tau40 (P10636 1-441 isoform P10636-8): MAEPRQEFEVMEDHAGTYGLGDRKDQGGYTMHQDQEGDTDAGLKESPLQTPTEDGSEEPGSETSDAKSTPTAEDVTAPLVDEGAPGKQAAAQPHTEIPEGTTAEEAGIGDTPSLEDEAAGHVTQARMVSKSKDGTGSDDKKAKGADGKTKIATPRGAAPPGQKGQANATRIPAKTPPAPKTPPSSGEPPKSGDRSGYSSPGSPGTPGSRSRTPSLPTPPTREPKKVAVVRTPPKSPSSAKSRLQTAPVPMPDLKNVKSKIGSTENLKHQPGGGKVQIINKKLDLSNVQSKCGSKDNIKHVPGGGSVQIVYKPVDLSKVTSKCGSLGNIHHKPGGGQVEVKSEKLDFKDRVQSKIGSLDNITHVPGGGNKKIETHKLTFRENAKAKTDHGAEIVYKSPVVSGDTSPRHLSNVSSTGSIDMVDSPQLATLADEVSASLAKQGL
Sequence of Tau40 (P10636 1-441 isoform P10636-8): as above

Structure (SMILES): NS(=O)(=O)c1cc(C(=O)O)c(NCc2ccco2)cc1Cl [Furosemide]
- β-lactamase inhibition [1]: 3%

Structure (SMILES): CCOC(=O)c1nn(-c2ccccc2)c(=O)c2c(N)scc12 [MLS000034832]
- promiscuity in other screens [2]: do not show signs of promiscuity
- 1° FP Screen Log IC50 [3]: −5.3
- 1° ThT Screen Curve class [4]: 2.1
- 1° ThT Screen Log IC50 [4]: −5.0
- 1° ThT Screen % Inhib [4]: 80%

Structure (SMILES): CCn1c(CSc2nccn2C)nc2cc(C(=O)O)ccc21 [MLS000058666]
- Tau40 % Inhib [5]: 81%
- 1° FP Screen Curve class [3]: 1.2
- 1° FP Screen Log IC50 [3]: −5.1
- 1° FP Screen % Inhib [3]: 41%
- Total Fluor % Inhib [6]: <10%
- Repeat ThT Assay % Inhib [7]: 84%
- 1° ThT Screen Curve class [4]: 1.2
- 1° ThT Screen Log IC50 [4]: −5.4
- 1° ThT Screen % Inhib [4]: 65%

Structure (SMILES): CCOC(=O)c1nn(-c2ccc(OC)cc2)c(=O)c2c(N)scc12 [MLS000062428]
- Tau40 % Inhib [5]: 64%
- promiscuity in other screens [2]: do not show signs of promiscuity
- 1° FP Screen Curve class [3]: 2.2
- 1° FP Screen Log IC50 [3]: −5.0
- 1° FP Screen % Inhib [3]: 46%
- Total Fluor % Inhib [6]: 49%
- Repeat ThT Assay % Inhib [7]: 97%
- 1° ThT Screen Curve class [4]: 2.1
- 1° ThT Screen Log IC50 [4]: −5.0
- 1° ThT Screen % Inhib [4]: 94%
- oligomeric tau species in post-centrifugation supernatant ([8]; eluted in column void volume): detectable oligomeric species
- amount of monomeric tau in post-centrifugation supernatant ([8]; relative to untreated fibrillization reaction): appreciable increase
- Centrifugation % Soluble [9]: 80%

Structure (SMILES): CN(C(=S)Nc1cccnc1)c1ccc(O)cc1 [MLS000339510]
- 1° FP Screen Log IC50 [3]: −5.5
- 1° ThT Screen Log IC50 [4]: −5.7

Structure (SMILES): CC(N)[C@H](O)c1ccc(O)c(O)c1 (stereo partly drawn) [NCGC00093795]
- 1° FP Screen Log IC50 [3]: −5.7
- Repeat ThT Assay % Inhib [7]: 103%
- 1° ThT Screen Log IC50 [4]: −5.5

Structure (SMILES): CC(=O)c1c(O)c(C)c(O)c(Cc2c(O)c3c(c(C(=O)/C=C/c4ccccc4)c2O)OC(C)(C)C=C3)c1O [Rottlerin]
- β-lactamase inhibition [1]: 53%

Structure (SMILES): CN(C)c1ccc2nc3ccc(=[N+](C)C)cc-3sc2c1 [methylene blue, reference compound]
- effect on tau-mediated tubulin polymerization [10]: significant diminution
- promiscuity in other screens [2]: active in a high percentage of PubChem screens

— PMC2773749 (Biochemistry, 2009)
